Measured values: ChEMBL document CHEMBL3085708, “Identification and profiling of 3,5-dimethyl-isoxazole-4-carboxylic acid [2-methyl-4-((2S,3'S)-2-methyl-[1,3']bipyrrolidinyl-1'-yl)phenyl] amide as histamine H(3) receptor antagonist for the treatment of depression” (Bioorg Med Chem Lett, 2013)

What was measured:
Mus musculus [1] = assay: Toxicity in mouse assessed as effect on preconvulsion at 30 mg/kg, po; format: organism-based; parameters: dose 30 mg/kg, route oral; settings: in vivo
Summary of the method: (§1)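 Acute oral group toxicity in mice: behavioural side effects scored (social interaction, motility, preconvulsant signs, convulsions, tremor) after single po doses of 30 and 100 mg/kg.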

Mus musculus [2] = assay: Toxicity in mouse assessed as effect on motility at 30 mg/kg, po; format: organism-based; parameters: dose 30 mg/kg, route oral; settings: in vivo; summary of the method: as §1
[3] = Oral bioavailability in Sprague-Dawley rat at 10 mg/kg; format: ADME, organism-based; settings: in vivo
Summary of the method: (§2)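 Male Sprague-Dawley rats dosed 2 mg/kg iv in saline (0.5 mg/mL) and 10 mg/kg po in 0.5% MC/0.2% Tween80 (1.0 mg/mL); plasma and brain concentrations followed.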

[4] = Elimination half life in Sprague-Dawley rat plasma at 10 mg/kg, po; format: ADME, organism-based; parameters: dose 10 mg/kg, route oral; settings: read-out: beta t1/2 (converted)
Summary of the method: (§3)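 Single-dose PK; male OF1 mice and male Sprague-Dawley rats, 2 mg/kg iv and 10 mg/kg po. Mouse vehicles: iv 50% 1-methyl-2-pyrrolidinone in saline (1.0 mg/mL); po 5% DMSO/0.5% MC/0.2% Tween80 (1.0 mg/mL). Rat vehicles: iv saline (0.5 mg/mL); po 0.5% MC/0.2% Tween80 (1.0 mg/mL). Plasma and brain exposure read as AUC0-∞ and t1/2.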

[5] = Tmax in Sprague-Dawley rat plasma at 10 mg/kg, po; format: ADME, organism-based; parameters: dose 10 mg/kg, route oral; summary of the method: as §2
[6] = Elimination half life in Sprague-Dawley rat brain at 2 mg/kg, iv; format: ADME, organism-based; parameters: dose 2 mg/kg, route intravenous; settings: read-out: beta t1/2 (converted); summary of the method: as §3
[7] = AUC (0 to infinity) in OF1 mouse brain at 10 mg/kg, po; format: ADME, organism-based; parameters: time infinity, dose 10 mg/kg, route oral; summary of the method: as §3
[8] = AUC (0 to infinity) in OF1 mouse brain at 2 mg/kg, iv; format: ADME, organism-based; parameters: time infinity, dose 2 mg/kg, route intravenous; summary of the method: as §3
Cytochrome P450 2C9 = Cytochrome P450 2C9 (Homo sapiens, UniProt P11712); assay: Inhibition of CYP2C9 (unknown origin) after 4 hrs; format: ADME
Chain of Cytochrome P450 2C9 (P11712 whole entry): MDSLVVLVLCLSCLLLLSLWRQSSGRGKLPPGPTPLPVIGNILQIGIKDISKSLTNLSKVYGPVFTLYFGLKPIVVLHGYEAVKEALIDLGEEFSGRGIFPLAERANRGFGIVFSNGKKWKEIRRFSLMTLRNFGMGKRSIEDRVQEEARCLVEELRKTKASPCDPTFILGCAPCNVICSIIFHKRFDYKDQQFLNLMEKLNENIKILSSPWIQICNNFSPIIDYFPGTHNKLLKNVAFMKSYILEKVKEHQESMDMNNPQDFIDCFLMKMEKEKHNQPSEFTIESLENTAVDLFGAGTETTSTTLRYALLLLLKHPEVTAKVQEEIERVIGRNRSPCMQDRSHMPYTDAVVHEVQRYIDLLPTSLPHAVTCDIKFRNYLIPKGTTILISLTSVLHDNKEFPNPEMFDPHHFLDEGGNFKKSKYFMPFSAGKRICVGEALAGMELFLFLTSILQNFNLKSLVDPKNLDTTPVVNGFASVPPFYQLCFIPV

[9] = Inhibition of cytochrome P450 (unknown origin) by mechanism-based assay; format: ADME; settings: human
Hepatocyte = assay: Intrinsic clearance in human hepatocytes measured per 10^6 cells; format: ADME, cell-based
Summary of the method: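 Intrinsic clearance in human hepatocytes, expressed as mL h−1 per 10^6 hepatocytes, n = 4.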

[10] = Drug metabolism in rabbit liver microsomes; format: ADME, Oryctolagus cuniculus, Microsome; settings: read-out: Drug metabolism
[11] = Solubility of the compound in form of crystalline free base in gastrointestinal tract simulated media; format: physicochemical

In the case of `Cc1cc(N2CC[C@H](N3CCC[C@@H]3C)C2)ccc1NC(=O)c1c(C)noc1C`, the Activity (Mus musculus [1]) is reported as “Non-toxic”, the Activity (Mus musculus [2]) is reported as “Non-toxic” and the bioavailability [3] is reported as 56%. The half-life [4] was 7.8 h, the Tmax [5] was 0.5 h and the half-life [6] was 1.8 h. It also gave an AUC(0-inf) [7] of 3.1 µg·h/mL, an AUC(0-inf) [8] of 1.1 µg·h/mL and an IC50 (Cytochrome P450 2C9) of over 100 µM. For the same compound, the “inhibition (INH)” value [9] was “Not Active”, the CLH (Hepatocyte) was 0.04 mL/h and the metabolised [10] was under 5%. It also gave a solubility [11] of over 2 mg/mL.
